# Test results as given in article PMC3201796 (Cell host & microbe, 2011).
# Read-outs that look alike come from different tables or passages of the source.
# Tests used:
# [1] = Cytostatic activity; assay type: cell-based; details: human, HEL cells, non-infected
# [2] = Cytostatic activity; assay type: cell-based; details: human, PHKs, non-infected
# [3] = tested on: HEL cells; assay: Cytotoxicity by cell morphology; assay type: cell-based, human
# Summary of the method: (§1)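 Run in non-infected cultures in parallel with the antiviral assay. Cells exposed to test compound and examined microscopically at day 3. MCC is the lowest concentration giving a detectable change in cell morphology.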
# [4] = tested on: PHKs; assay: Cytotoxicity by cell morphology; assay type: cell-based, human; details: non-infected
# Summary of the method: as §1
# [5] = tested on: HSV-2 (strain NS and RV-124); assay: Virus yield reduction assay; assay type: cell-based
# Summary of the method: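 HEL monolayers infected with HSV-2 clinical isolates NS or RV-124 at two moi for 2 h at 37 °C, then washed and given test compound in duplicate. At 24, 48 and 72 h, virus released by freeze-thaw and titrated by plaque assay on HEL cells.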
# [6] = tested on: HSV-2; assay type: cell-based; details: for Virus production (TCID50/ml): M/M
# [7] = tested on: HSV-2; assay type: cell-based; details: day 6, M/M
# [8] = tested on: HSV-2; assay: HSV-2 cytopathicity in primary monocyte/macrophage cultures; assay type: cell-based; details: day 6, M/M
# [9] = tested on: HSV-1KOS; assay: Organotypic epithelial raft cultures infected with HSV-1; assay type: cell-based
# [10] = tested on: HSV-2G; assay: Organotypic epithelial raft cultures infected with HSV-2; assay type: cell-based
# [11] = tested on: HSV-1F; assay: Human tonsillar tissue ex vivo infected with HSV-1; assay type: cell-based
# [12] = tested on: HSV-2G, HSV-2MS; assay: Human tonsillar tissue ex vivo infected with HSV-2; assay type: cell-based; details: 66 μg/ml
# [13] = tested on: HSV-2G; assay: Tonsillar tissue coinfected with HSV-2G and HIV-1LAI, HSV-2 DNA release; assay type: cell-based; details: 66 μg/ml; coinfected with HIV-1LAI; n=6
# Summary of the method: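 Human tonsillar tissue blocks sequentially infected with HSV-2 G then HIV-1 LAI; 27 blocks per condition, 9 per well in 3 ml medium. Tenofovir at 66 µg/ml kept throughout culture; untreated donor-matched tissues as control. HSV-2 DNA release into medium measured by quantitative real-time PCR; release pooled from 27 blocks per donor; 6 donors.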
# [14] = tested on: HIV-1LAI; assay: Tonsillar tissue coinfected with HSV-2G and HIV-1LAI, p24 release; assay type: cell-based; details: 66 μg/ml
# Summary of the method: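 Tonsil tissue blocks (~2 mm) kept on collagen sponge at the air–liquid interface; 27 blocks per condition (9 per well). Infected with HSV-2 strain G, then HIV-1 LAI. Test compound added 12 h before infection and replenished at each medium change for the whole culture. p24 in medium over 3-day periods measured by bead-based assay. Six donors; means ± SEM.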
# [15] = tested on: HSV-2G; assay: Human cervico-vaginal tissue ex vivo infected with HSV-2G; assay type: cell-based; details: 150 μg/ml
# [16] = tested on: HSV-1; assay: HSV-1-infected athymic nude mice; assay type: in vivo
# Summary of the method: (§2)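 Female NMRI athymic nude or hairless mice (~20 g, ~4 weeks; groups of five) scarified over ~1 cm² lumbosacral area with HSV-1 KOS (5×10^3 PFU) or HSV-2 G (5×10^2). Test compound 1% in 100% DMSO or CAPRISA 004-type gel, topical twice daily for 5 days from 1-2 h post-infection; same vehicle without drug as placebo. Lesions and mortality recorded over one month; Kaplan-Meier survival, log-rank test.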
# [17] = tested on: HSV-2; assay: HSV-2-infected athymic nude mice; assay type: in vivo
# Summary of the method: as §2
# [18] = MTT viability assay in epithelial TZM-Bl cells; assay type: cell-based, human; details: up to 1,000 μg/ml; data not shown
# Summary of the method: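 Confluent TZM-Bl epithelial monolayers exposed to a range of test compound concentrations for 3–4 days, then given MTT dye. Viable cells convert it to formazan, measured by optical density.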
# [19] = tested on: HSV-1 and HSV-2; assay type: cell-based; details: Fibroblast, read-out: EC50 values (inhibition of cytopathicity), range
# Summary of the method: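 HEL fibroblasts or primary human keratinocytes (from neonatal foreskin) infected at 100 TCID50 per strain and grown 3 days at 37 °C, 5% CO2, with a range of test compound concentrations. CPE scored visually. […] Means of at least two independent experiments, ± SD.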
# [20] = tested on: HIV-1; details: 1% vaginal gel, 889 women, CAPRISA 004; ref Abdool Karim et al., 2010; cited from earlier work
# [21] = tested on: HSV-2; details: 1% vaginal gel, CAPRISA 004; ref Cates, 2010; cited from earlier work
# [22] = in vivo; cited from earlier work
# [23] = 1% gel as in CAPRISA 004, topical
# [24] = 1% in DMSO, topical, 5 days from day of infection
compound,measurement,setting,value
"C[C@H](Cn1cnc2c(N)ncnc21)OCP(=O)(O)O [Tenofovir, (R)-9-[2-(phosphonylmethoxypropyl)adenine]]",CC50 at 3 days,[1],547 ± 39 µg/mL
same,CC50 at 3 days,[2],> 50 µg/mL
same,Cell toxicity MCC (minimum cytotoxic concentration),"[3]; HEL, non-infected, cell morphology",>400 µg/mL
same,cytotoxicity as assessed from HEL cell morphology,[3]; highest drug concentrations used (500 μg/ml),no signs of tenofovir cytotoxicity
same,Cell toxicity MCC (minimum cytotoxic concentration),[4],>200 µg/mL
same,changes in cell number,"[5]; HEL cells, any drug concentration",no changes in cell number
same,EC99 (drug concentration that decreases virus titers by two orders of magnitude),"[5]; HSV-2 RV-124 and NS, two moi, 24, 48, 72 h post-infection, PFU reduction",214 to 390 µg/mL
same,Virus production (TCID50/ml),"[6]; 0.04 μg/ml, day 6",3.2×10^5 TCID50/ml
same,Virus production (TCID50/ml),"[6]; 0.2 μg/ml, day 6",3×10^5 TCID50/ml
same,HSV-2 production,"[6]; 1 μg/ml or 0.2 μg/ml, no significant protective effect",2.4 to 3.0 × 10^5 TCID50/ml
same,Virus production (TCID50/ml),"[6]; 1 μg/ml, day 6",2.4×10^5 TCID50/ml
same,Virus production (TCID50/ml),"[6]; 5 μg/ml, day 6",7.2× 10^4 TCID50/ml
same,Virus production (TCID50/ml),"[6]; 20 μg/ml, day 6",1.3×10^4 TCID50/ml
same,drop in HSV-2 production,"[6]; 20 μg/ml, from 3.7 × 10^5 TCID50/ml in untreated",more than one log10
same,Virus production (TCID50/ml),"[6]; 100 μg/ml, day 6",No virus
same,Virus production (TCID50/ml),"[6]; 500 μg/ml, day 6 post infection",No virus
same,HSV-2 replication in M/M,[6]; 500 and 100 μg/ml,completely suppressed
same,Virus production (PFU/ml),[7]; 0.04 μg/ml,8.5×10^4 PFU/ml
same,Virus production (PFU/ml),[7]; 0.2 μg/ml,7.3×10^4 PFU/ml
same,Virus production (PFU/ml),[7]; 1 μg/ml,6.6×10^4 PFU/ml
same,Virus production (PFU/ml),[7]; 5 μg/ml,1.9×10^4 PFU/ml
same,Virus production (PFU/ml),[7]; 20 μg/ml,2.2×10^3 PFU/ml
same,Virus production (PFU/ml),[7]; 100 μg/ml,No virus
same,Virus production (PFU/ml),[7]; 500 μg/ml,No virus
same,Cytopathicity (CPE) (%),[8]; 0.04 μg/ml,85%
same,Cytopathicity (CPE) (%),[8]; 0.2 μg/ml,80%
same,Cytopathicity (CPE) (%),[8]; 5 μg/ml,60%
same,Cytopathicity (CPE) (%),[8]; 20 μg/ml,5%
same,Cytopathicity (CPE) (%),[8]; 100 μg/ml,None
same,Cytopathicity (CPE) (%),[8]; 500 μg/ml,None
same,log10 reduction in virus production,[9]; 50 μg/ml,0.81 log10
same,protection of virus-induced cytopathicity,[9]; 200 μg/ml,complete CPE protection
same,log10 reduction in virus production,"[9]; 200 μg/ml, 5 days of treatment",2.6 log10
same,activity against HSV-2 in rafts,[10]; 2 μg/ml,inactive
same,log10 reduction in virus production,[10]; 50 μg/ml,1.75 log10
same,protection of virus-induced cytopathicity,[10]; 200 μg/ml,complete CPE protection
same,log10 reduction in virus production,"[10]; 200 μg/ml, 5 days of treatment",5.4 log10
same,protection of raft epithelium (histology),[10]; 20 and 5 μg/ml,partially protective
same,reduction of replication vs donor-matched untreated tissue,"[11]; 66 μg/ml, HSV-1F",99 ± 0.1%
same,EC50,"[11]; Human alphaherpesvirus 1, in Homo sapiens, read-out: EC50 for HSV suppression",7 µg/mL
same,reduction of replication vs donor-matched untreated tissue,[12]; HSV-2G,87 ± 12%
same,reduction of replication vs donor-matched untreated tissue,[12]; HSV-2MS,91.7 ± 3.2%
same,suppression of HSV-2G replication,[13],96 ± 1%
same,inhibition of HIV-1LAI,[14],inhibited completely
same,reduction of HSV-2G replication (averaged over experiments),[15],78 ± 9%
same,HSV-2G DNA in culture medium,"[15]; untreated 6.6 log10 copies/ml, n=5",5.5 log10 copies/mL
same,appearance of lesions and death vs placebo gel,[16]; [23],delayed the appearance of herpesvirus-related lesions and subsequent death
same,morbidity and survival,[16]; [24],statistically significant suppression of morbidity and prolonged the survival
same,appearance of lesions and death vs placebo gel,[17]; [23],delayed the appearance of herpesvirus-related lesions and subsequent death
same,morbidity and survival,[17]; [24],statistically significant suppression of morbidity and prolonged the survival
same,MTT dye viability testing,[18],did not show measurable toxicity
same,EC50,[19],103 to 193 µg/mL
same,reduction of HIV-1 sexual transmission,[20],39%
same,reduction of the risk of acquisition of HSV-2,[21],51%
same,AUC24hr in cervico-vaginal fluid,[22],18600 µg·h/mL
same,level in cervico-vaginal fluid at 24 hr post drug exposure,[22],~ 100 μg/ml
